MC4R barr agon: activates human MC4R beta-arrestin recruitment. P32245. U2OS MC4R beta-arrestin complementation, luminescence; percent of melanotan II response, DMSO zero. activation, % at 8.9 µM. actives 0.98% (n = 360,000). AID 540308;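 active = activation above a per-plate cutoff, the mean activation of sample wells on that plate plus 3 SD, cut at about 8% in these data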
Target sequence (P32245 whole entry, looked up): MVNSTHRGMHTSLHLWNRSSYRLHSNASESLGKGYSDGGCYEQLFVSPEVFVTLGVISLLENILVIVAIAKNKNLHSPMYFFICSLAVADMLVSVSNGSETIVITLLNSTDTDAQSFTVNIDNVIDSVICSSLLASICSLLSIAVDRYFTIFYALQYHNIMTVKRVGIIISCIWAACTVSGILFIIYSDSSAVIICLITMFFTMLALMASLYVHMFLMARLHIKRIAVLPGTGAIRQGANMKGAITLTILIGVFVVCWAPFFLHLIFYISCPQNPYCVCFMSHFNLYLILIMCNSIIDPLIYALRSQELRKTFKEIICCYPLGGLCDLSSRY
hiPSC survival: increases survival of single human iPS cells. hiPSC single-cell survival, ATPlite luminescence; 100% = ROCK inhibitor wells, 0% = DMSO. survival enhancement, % at 20 µM. actives 0.044% (n = 360,000). AID 602274; in the data active = survival enhancement above about 18%;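 note: cells exposed to compounds for 16 hours before the ATP read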
MC4R antag cAMP: human MC4R antagonism in cAMP assay; P32245; MC4R-expressing cells, MTII-stimulated cAMP, LANCE TR-FRET; inhibition, % at 6.5 µM; actives 0.48% (n = 360,000); AID 540295;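 active = inhibition above its plate's cutoff, the mean of tested wells on that plate plus 3 SD, cut at about 29% in these data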;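 note: 0% = Melanotan II alone and 100% = Melanotan II plus saturating MCL0020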
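Assay system: U2OS cells stably expressing human melanocortin 4 receptor (MC4R) / Dosing: 6.5 µM / Timing: compound 30 min, challenge 1 h, detection 1 h / Measured by: Eu-cAMP/anti-cAMP TR-FRET, emission 671 nm / Replicates: singlicate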
Granule exo inh: blocks lytic granule exocytosis; inhibition, % at 10 µM; TALL-104 LAMP-1 surface exposure, flow cytometry; cells stimulated with thapsigargin and PMA; actives 0.66% (n = 360,000);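 active = inhibition above about 55%, limit read from the data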
ABCB6 inh 2: blocks the human ABCB6 transporter; Q9NP58; K562-ABCB6 porphyrin accumulation, flow cytometry, 1 h; stronger effect = lower value; fluorescence ratio to DMSO, % at 10 µM; actives 0.19% (n = 360,000); AID 602162;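 active = fluorescence ratio to DMSO below 75%, the collection mean minus 3 SD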;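 note: signal is porphyrin accumulated inside mitochondria; 100% equals median channel fluorescence of DMSO control wells; lower ratio means ABCB6 inhibition with less porphyrin fluorescence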
Tb MetRS inh: blocks T. brucei methionyl-tRNA synthetase activity; purified T. brucei MetRS, ATP depletion, Kinase-Glo luminescence; inhibition, % at 11.9 µM; actives 0.4% (n = 360,000);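 active = inhibition above a per-plate cutoff of the control wells' mean inhibition plus 3 SD, cut at about 5.5% in these data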;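 note: 0% = DMSO wells median and 100% = median of wells with control inhibitor compound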
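Dosing: 11.9 µM single point; system: parasite MetRS enzyme; technique: luminescence of leftover ATP; times: 15 min enzyme-compound preincubation, 2 h reaction, 10 min detection, 25 °C; replicates: each compound tested once; read-out basis: percent inhibition relative to median high and low control wells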
MC4R barr conf: human MC4R beta-arrestin agonism confirmation; U2OS MC4R beta-arrestin recruitment, luminescence; scaled DMSO 0%, Melanotan II 100%; AID 602192; shares compounds with MC4R barr agon; actives 31% (n = 2,400); activation, % at 8.9 µM;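 active = mean activation across replicates above the hit cutoff set in the earlier primary screen, cut at about 8% in these data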
MOR DOR agonist: counter-screen for MC4R agonists: agonists of mu-delta opioid heterodimer; shares compounds with MC4R barr agon; U2OS PathHunter beta-arrestin, beta-gal luminescence; percent of deltorphin B response, DMSO zero; activation, % at 9.2 µM; actives 5.8% (n = 2,400); AID 602194;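 active = mean activation across replicates exceeds the hit threshold derived in the earlier primary screen, cut at about 18% in these data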;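 note: 100% = deltorphin B at 0.9 µM final and 0% = DMSO alone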
* = called active by the depositor; nt = not tested or not shown; ! = not active in a repeat. In the library only some 2.6% were active in any assay of this set; here they are far more common.

SMILES | MC4R barr agon | hiPSC survival | MC4R antag cAMP | Granule exo inh | ABCB6 inh 2 | Tb MetRS inh | MC4R barr conf | MOR DOR agonist
O=C(O)/C=C/C(=O)Nc1ccc(C2(c3ccc(NC(=O)/C=C/C(=O)O)cc3)c3ccccc3-c3ccccc32)cc1 | 53.3* | 0.8 | -0.6 | -3.5 | 100.0 | -0.1 | 0.7 | 0.8
Cc1cccc(N(C(=O)C(F)(F)F)C(C(=O)NC2CCCCC2)c2cccs2)c1 (stereo unspecified) | 20.0* | -1.3 | 14.4 | 1.4 | 101.0 | 0.1 | 6.7 | 9.6
CC(C)(C)OC(=O)NCc1ccc(CNC(=O)c2[nH]cnc2C(=O)N[C@@H](Cc2ccccc2)C(=O)OCc2ccccc2)cc1 | 6.6 | -0.8 | -9.6 | 0.4 | 89.0 | -0.5 | nt | nt
Cc1cc(C(=O)OCC(=O)N(C)c2c(N)n(Cc3ccccc3)c(=O)[nH]c2=O)c(C)n1-c1ccccc1 | -2.0 | 0.1 | 18.6 | -0.2 | 101.0 | -0.4 | nt | nt
Fc1ccc(CN2CCN(c3ncnc4scc(-c5ccc(F)cc5)c34)CC2)cc1 | -0.9 | -0.6 | 8.5 | 5.4 | 93.0 | -0.1 | nt | nt
Cn1c(SCC(=O)Nc2cc(Cl)cc(Cl)c2)nnc1-c1ccc2nonc2c1 | 35.8* | 0.3 | -6.3 | -6.4 | 102.0 | -0.1 | 7.8 | 8.0
O=C(CC1c2ccccc2Oc2ccccc21)Nc1ccccc1F | 10.5* | -0.1 | 3.5 | -1.7 | 97.0 | 0.5 | 4.8 | 5.8
COc1ccc(-n2nc(C(=O)NCC(=O)NCC3CCCO3)c3ccccc3c2=O)cc1 (stereo unspecified) | -2.2 | 1.1 | -0.6 | 1.4 | 97.0 | -0.4 | nt | nt
COc1ccc(C(=O)c2cn(-c3cccc(Br)c3)nc2C(C)=O)cc1 | 15.3* | 0.1 | -2.2 | -10.1 | 97.0 | -0.7 | 2.0 | 4.5
CC(=O)c1cc2c(cc1NC(=O)c1ccc(C)cc1)OCCO2 | 9.6* | -0.2 | 1.2 | 2.7 | 102.0 | 0.0 | 2.0 | 1.2
CC1CC(C)(C)CC2(C1)NC(=O)N(CC(=O)OCc1ccc(Br)cc1)C2=O (stereo unspecified) | 14.0* | 0.2 | -0.9 | 3.4 | 93.0 | -0.4 | -0.7 | 6.5
CN1CCN(c2nc3cc(N4CCOCC4)ccc3s2)CC1 | 0.1 | -1.0 | -2.6 | -2.0 | 99.0 | -0.9 | nt | nt
O=C(O)COc1cccc(NC(=O)c2ccccc2)c1 | -0.7 | 0.8 | 9.7 | 0.8 | 97.0 | -0.5 | nt | nt
Cc1cccc(CN2C(=O)/C(=C\c3ccc(C(=O)NCCCN4CCN(C)CC4)cc3)Oc3ccccc32)c1 | 3.9 | -0.4 | 4.8 | 35.1 | 96.0 | 0.6 | nt | nt
CC(=O)c1nn(-c2ccc(Cl)cc2)cc1C(=O)c1ccc(C)cc1 | 21.0* | -0.4 | 2.0 | -0.7 | 96.0 | -0.2 | 12.9* | 10.8
Cc1ccc(-c2csc(NC(=O)CSc3ncn(-c4ccccc4)n3)n2)cc1 | 11.4* | 1.8 | -2.7 | 0.4 | 89.0 | 0.2 | 4.6 | 5.1
O=Nc1c(O)n(Cc2cccc(C(F)(F)F)c2)c2ccccc12 | 11.0* | 3.9 | 6.1 | 2.5 | 94.0 | -0.7 | 7.6 | 9.1
CCOc1ccc(CNc2nc3ccccc3n2CCN2CCOCC2)cc1 | 0.4 | -1.6 | 10.3 | 0.9 | 82.0 | 1.0 | nt | nt
Cc1ccc(CNC(=O)Nc2ccccc2)n1C | -0.7 | 0.2 | 5.7 | -6.9 | 100.0 | -0.7 | nt | nt
O=C(CCN1C(=O)/C(=C/C=C/c2ccccc2)SC1=S)Nc1cccnc1 | 11.8* | 0.5 | -7.3 | 4.2 | 93.0 | 0.3 | 32.4* | 12.5
Cc1cc(=O)oc2cc(NC(=O)c3ccnn3C)ccc12 | -1.5 | 0.1 | 10.0 | -1.1 | 102.0 | -0.5 | nt | nt
CCNc1ccc(C(=O)OCC(=O)NCc2ccccc2Cl)cc1[N+](=O)[O-] | 16.0* | -1.0 | -0.1 | -3.1 | 94.0 | -1.0 | 7.0 | 3.1
COc1cc(C(=O)OCC(=O)Nc2cc(C)on2)ccc1OCc1ccccc1Cl | 18.0* | -1.5 | 16.3 | 0.8 | 96.0 | -0.5 | 2.7 | 1.6
CCCCC(=O)Nc1nnc(C2=COCCO2)o1 | -2.7 | -0.2 | -2.5 | -2.9 | 95.0 | -0.2 | nt | nt
COc1cc(F)ccc1-c1csc(C(O)c2ccc(F)cc2)n1 (stereo unspecified) | 14.0* | 0.4 | 5.3 | 3.1 | 101.0 | -0.5 | -0.8 | 7.9
SMILES | MC4R barr agon | hiPSC survival | MC4R antag cAMP | Granule exo inh | ABCB6 inh 2 | Tb MetRS inh | MC4R barr conf | MOR DOR agonist
Cc1ccc(NC(=O)OCc2cc(-c3ccccc3)on2)cc1 | 10.5* | -3.1 | -4.8 | 4.1 | 93.0 | -0.9 | 1.1 | 5.7
CC1CCC(C(C)C)C(OC(=O)Cn2c(-c3ccc(Br)cc3)[n+](C)c3ccccc32)C1 (stereo unspecified) | 11.8* | -3.6 | -1.7 | 28.9 | 104.0 | 0.3 | 13.3*! | 7.1
CCOc1ccc(N(CC(=O)Nc2ccc(F)c(F)c2)S(=O)(=O)c2c(C)noc2C)cc1 | 9.6* | 7.6 | -0.8 | 0.9 | 100.0 | -0.6 | 1.0 | 7.0
Cc1ccsc1C(=O)OCC(=O)Nc1ccc(Cl)cc1C(F)(F)F | 0.9 | -3.0 | 16.3 | -12.1 | 98.0 | -0.9 | nt | nt
COc1ccc(Cn2c(=S)[nH]c3ccccc3c2=O)cc1 | 10.8* | -0.1 | 0.8 | -17.6 | 98.0 | 0.9 | -2.6 | 3.0
COc1ccc2cc3cc(C(=O)Nc4cc(OC)c(OC)c(OC)c4)oc3nc2c1 | 0.6 | -2.0 | -4.6 | -0.7 | 95.0 | -0.2 | nt | nt
O=C(CC[C@H]1O[C@@H](n2cnc3c(NC(=O)c4ccccc4)ncnc32)[C@H](O)[C@@H]1O)N[C@@H](CO)Cc1c[nH]c2ccccc12 | nt | 2.6 | nt | -3.9 | 104.0 | 0.1 | nt | nt
O=C(Cc1cccc2ccccc12)NN=Cc1ccc2c(c1)CCC2 | 13.3* | -1.8 | -3.4 | -4.9 | 101.0 | -0.3 | 6.3 | 4.1
CCN1CCN(Cc2ccc(NC(=O)c3cc(NC(=O)c4ccno4)cc(OC)c3)cc2C(F)(F)F)CC1 | 0.5 | -1.5 | -10.6 | 1.6 | 94.0 | -1.3 | nt | nt
COc1cc2ccccc2nn1 | 0.0 | -0.5 | -1.6 | -4.5 | 102.0 | -0.8 | nt | nt
CCC(Oc1cc(Cl)ccc1Cl)C(=O)NN1C(=O)C2C3CCC(C3=C(C)C)C2C1=O (stereo unspecified) | 9.9* | -0.3 | 4.3 | -0.2 | 80.0 | -0.1 | 5.7 | 8.3
Cc1sc2nc(C(C)C)nc(SCC(=O)NC3CC3)c2c1C | 0.5 | 0.7 | 18.4 | 18.8 | 101.0 | -0.9 | nt | nt
COc1ccc(-c2c(-c3ccc(OC)c(F)c3)c3ccccc3n2C)cc1 | -0.8 | 4.4 | 5.9 | 0.5 | 99.0 | -0.2 | nt | nt
CCCSc1nc2c(c(=O)[nH]c(=O)n2C)n1CC(O)COc1ccccc1 (stereo unspecified) | 0.3 | 0.2 | 16.9 | -1.9 | 94.0 | 0.4 | nt | nt
